D1 allo mod – D1 dopamine receptor (human) allosteric modulation; P21728; HEK293 D1, CRE-luciferase, dopamine EC30 potentiation; actives deviate in either direction; B-score at 10 µM; actives 5.9% (n = 58,000); AID 641;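 active = luminescence count or its row- and column-corrected plate score outside the 99.7% band of the plate's sample wells, on either side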
S1P1 ag-PAM – S1P1 (human) agonism or agonism potentiation | actives 0.57% (n = 56,000) | S1P1 CRE-bla cells, forskolin, beta-lactamase FRET, potentiator mode; S1P1 agonist co-added at EC20, 2 nM; 100% = saturating reference agonist, 0% = basal | P21453 | activation, % at 9.5 µM;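 active = activation above a cutoff set at the mean activation of all tested compounds plus 3 SD, cut at about 54% in these data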;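 note: forskolin at 4 µM as EC80 and the EC20 agonist is SEW2871; 100% = SEW2871 at its EC100 plus forskolin at EC80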
Target sequence (P21453 whole entry, looked up): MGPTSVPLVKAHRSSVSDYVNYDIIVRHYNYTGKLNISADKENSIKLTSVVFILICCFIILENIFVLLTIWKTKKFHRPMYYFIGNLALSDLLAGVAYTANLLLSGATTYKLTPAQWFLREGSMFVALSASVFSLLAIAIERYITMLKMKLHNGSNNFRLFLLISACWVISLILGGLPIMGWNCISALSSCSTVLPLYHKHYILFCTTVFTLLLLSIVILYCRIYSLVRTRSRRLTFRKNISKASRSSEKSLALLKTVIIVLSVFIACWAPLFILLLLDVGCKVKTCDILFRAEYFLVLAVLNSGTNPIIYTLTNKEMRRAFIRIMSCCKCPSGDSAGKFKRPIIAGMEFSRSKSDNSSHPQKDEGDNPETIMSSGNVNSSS
M1 antag – M1 muscarinic receptor (rat) antagonism | CHO-M1 cells, Fluo-4 calcium, ACh EC80 antagonist mode; hits give low values | B-score at 10 µM | actives 3.4% (n = 64,000) | AID 628;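 active = calcium fluorescence response, raw or row-and-column corrected B-score, differing from the plate sample mean either way at a set confidence level, mostly lower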
M1 ag – activates the M1 muscarinic receptor; CHO-M1 cells, Fluo-4 calcium fluorescence, agonist mode; hits give high values; actives 3% (n = 64,000); B-score at 10 µM;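 active = fluorescence rise, raw or as B-score row- and column-corrected plate score, outside the 99.7% band of its plate's samples, either direction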
S1P3 ag – activates the human S1P3 receptor; AID 373; actives 0.1% (n = 60,000); S1P3 NFAT-BLA reporter cells, agonism, FRET ratio; relative to 1 µM S1P, basal subtracted; activation, % at 4.5 µM; Q99500;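 active = activation above the screen-wide mean plus 3 SD, cut at about 4.5% in these data, passing the limit was not always enough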
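Measure – % activation relative to 1 µM S1P (100%), per plate · System – stable CHO line with human S1P3, Gα16, NFAT-BLA reporter · Timing – cells plated overnight, compound 4 h 37 °C, substrate 2 h RT · Technique – fluorescent BLA substrate, ex 405 nm, em 460/535 nm ratio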
The depositor's hits bear a star; . = not tested or not shown. Shown are actives, neighbours in structure and some others; about 11% of the full set was active somewhere.

SMILES | D1 allo mod | S1P1 ag-PAM | M1 antag | M1 ag | S1P3 ag
Cc1onc(-c2c(F)cccc2Cl)c1C(=O)NCc1ccccn1 | -4.17* | -23.6 | 0.523 | -0.513 | -1.8
O=C(O)CCc1ccc(-c2ccc(Cl)cc2)n1Cc1ccco1 | -0.0254 | -23.4 | 0.0756 | -0.379 | 0.0
COc1cc(OC)cc(C(=O)Nc2ccccc2N2CCOCC2)c1 | 2.21 | 8.5 | -0.141 | 6.53* | 1.5
CCCn1nc(Oc2nc(SC)nc(N(C)C)n2)ccc1=O | . | -8.5 | 2.03* | -0.844 | -2.7
CCCc1n[nH]c2c1C(=O)C(C(=O)OC)C(C)(C)C2 (stereo not given) | 1.66 | . | -0.125 | 0.488 | -0.5
Cc1cc(C(=O)CSc2nnc(-c3ccccc3)n2-c2ccccc2)c(C)n1-c1ncn[nH]1 | -0.0376 | 89.8* | -0.218 | 0.745 | -0.7
Cc1ccc(C(=O)Nc2ccc(Cl)cn2)cc1 | -4.13* | 9.8 | 0.0934 | -0.442 | -0.1
c1cnc(N2CCN(c3ncnc4c3oc3ccccc34)CC2)nc1 | 4.35 | -42.5 | -1.51 | 3.21* | 0.2
COc1ccc(-c2nc3cc(NC(=O)Cc4ccc(OC)c(OC)c4)ccc3o2)cc1 | -3.93* | 80.7* | -0.627 | -0.462 | -1.1
c1ccc2c(c1)C(=NCC1CCCO1)NC2=NCC1CCCO1 (stereo not given) | -0.826 | -3.1 | 0.607 | 0.322 | 0.4
Cc1cc(C)n(-c2nc(NCCCO)c3c4c(sc3n2)CCCC4)n1 | 0.542 | -83.7 | -1.11 | 0.729 | 41.1*
CCCCS(=O)(=O)/C=C\C=C/S(=O)(=O)CCCC | -2.4* | . | 0.46 | 0.264 | .
CCOc1cccc(-c2nnc3sc(C4CCCCC4)nn23)c1 | . | 42.5 | -0.919 | -0.161 | 7.4
CCCC(=O)Nc1ccc(-c2nc3cc(C)c(C)cc3o2)cc1 | -2.39* | 81.7* | 0.273 | -0.255 | -1.0
COc1ccc(Cn2c(C)nc3c(c2=O)c2nc4ccccc4nc2n3Cc2ccco2)cc1 | 7.64* | -28.4 | 0.189 | -0.834 | -0.2
CC(C)Oc1ccc(C2C(C(=O)c3ccco3)=C(O)C(=O)N2CCCN(C)C)cc1 (stereo not given) | 0.0255 | -17.3 | -0.475 | 0.0952 | -0.1
O=C(OCC(=O)N1CCCC1)c1cccs1 | 0.645 | 3.2 | 0.471 | 0.38 | -0.2
Nc1c2c(nc3ccn(-c4ccccc4)c(=O)c13)CCCCC2 | -4.71* | -22.0 | -1.55 | 0.343 | -0.1
COC(=O)c1nnn(CC(=O)Nc2cccc(Cl)c2C)c1C(=O)OC | -0.49 | . | -0.654 | -0.694 | .
O=C(Nc1nsc(-c2ccccc2)n1)c1cccs1 | -4.44* | -4.8 | 1.34 | 0.0691 | 0.6
Cc1c(C(=O)N2CCN(c3ccc(C(F)(F)F)cn3)CC2)oc2ccccc12 | -0.199 | 15.7 | -0.04 | -0.666 | -0.1
Fc1ccc(-c2nnc(-c3ccc(Cl)cc3Cl)o2)cc1 | -2.89* | -1.1 | 1.5 | -0.311 | -1.8
O=C(CSc1nc(-c2cccs2)cc(C(F)(F)F)n1)NCCCn1ccnc1 | -1.23 | -10.2 | 0.194 | -0.00279 | -1.1
CCOc1nc(CC)nc(NC(=O)NS(=O)(=O)c2ccccc2Cl)n1 | 1.06 | -11.0 | -0.00801 | -0.241 | 0.1
CCn1c(=S)sc2c(=O)n(-c3ccccc3)c(SC)nc21 | 1.17 | . | -0.685 | -0.795 | .
SMILES | D1 allo mod | S1P1 ag-PAM | M1 antag | M1 ag | S1P3 ag
O=C(c1ccco1)N1CCN(C(=O)c2cccn3c(=O)c4c5c(sc4nc23)CCCC5)CC1 | 3.82* | 7.1 | 0.107 | 1.08 | -0.8
Cc1nc(NC2=NCN(Cc3ccccc3)CN2)nc2ccccc12 | -0.167 | 18.3 | 0.697 | 4.55* | -1.8
CCOc1ccc(OCc2ccc(C(=O)O)o2)cc1 | -5.11* | -1.8 | . | . | 0.0
Oc1ccc(Nc2nc(N3CCCC3)c3ccccc3n2)cc1 | -2.54 | -61.0 | 0.0907 | 0.0846 | 0.0
COC(=O)c1c(-c2cccs2)csc1NC(=O)c1cccnc1 | . | -30.0 | -0.129 | -0.266 | -1.0
Cc1ccc2nc(NC(=O)c3cccs3)sc2c1 | -2.79 | . | 1.03 | 0.91 | .
CCOC(=O)Cc1c(C)nc2c(-c3ccc(Cl)cc3)c[nH]n2c1=O | -0.786 | -1.3 | 0.578 | -1.06 | -0.6
Cc1nonc1NC(=O)CSc1nc2cc(Cl)ccc2c2c1CCCC2 | -2.49* | . | -0.688 | 0.298 | .
CSc1ccccc1C(=O)NCc1ccc2c(c1)OCO2 | 0.0676 | . | 0.287 | 0.0291 | -0.3
O=C(CSc1ncnc2c1oc1ccccc12)NC1CCCCC1 | . | -19.1 | 0.374 | -0.77 | -0.4
Cc1ccc(C(=O)Nc2nc3ccccc3s2)s1 | -5.78* | 14.9 | 0.882 | -0.897 | -1.0
